Published values pooled from the literature.
Lines come from different studies, so protocols differ.
Cell line: MCF7
Effect on: cell growth or viability

Compound | test | conditions | quantity | result
COc1cccc(CNC[C@@](C)(O)[C@@H]2CC[C@@H](C)C[C@H]2OCc2ccccc2)c1 | MTT | 10 µM, 72 h | inhibition | 76.8%
CCOC(=O)c1nn(-c2cccc(Cl)c2)/c(=N/N=C(\C)c2ccc(NC(=O)c3ccccc3)cc2)s1 | MTT | 2.5 µM | viability | 2.67%
C[C@@H]1CC[C@@H]([C@](C)(O)CNCc2ccccc2F)[C@H](OCc2ccccc2)C1 | MTT | 30 µM, 72 h | inhibition | 89.6%
COc1ccc(-c2cc(-c3cccc(Br)c3)c3c(=O)[nH]c(=O)[nH]c3n2)cc1 | MTT | 48 h | IC50 | 13.7 µM
C[C@@H]1CC[C@@H]([C@](C)(O)CNCc2cccc3ccccc23)[C@H](OCc2ccccc2)C1 | MTT | 30 µM, 72 h | inhibition | 92.2%
CC(=NNC(N)=S)c1ccc(Nc2nnc(-c3ccc(Cl)cc3)c3ccccc23)cc1 | MTT | 5 µM, 24 h | viability | 9.07%
COc1cccc2c1C(=O)c1c(O)c3c(c(O)c1C2=O)C[C@@](O)(C(=O)CO)C[C@@H]3O[C@H]1C[C@H](N)[C@H](O)[C@H](C)O1 | MTT | 100 µM, 48 h | inhibition | 96.8%
CC(=O)Nc1ccc(Oc2nnc(-c3ccc(Cl)cc3)c3ccccc23)cc1 | MTT | 5 µM, 24 h | viability | 3.72%
CC(=O)c1c(C)c2cnc(Nc3ccc(N4CCNCC4)cn3)nc2n(C2CCCC2)c1=O |  | 5 days | EC50 | 0.0383 µM
C[C@@H]1CC[C@@H]([C@@](O)(CNCc2ccccc2)COCc2ccccc2)[C@H](OCc2ccccc2)C1 | MTT | 10 µM, 72 h | inhibition | 94.8%
CCN1CCN(Cc2ccc(Nc3ncc(F)c(-c4cc(F)c5nc(C)n(C(C)C)c5c4)n3)nc2)CC1 |  | 5 days | EC50 | 0.009 µM
COc1ccc(-c2cc(-c3ccc(OC)cc3)c3c(=O)n(C)c(=O)n(C)c3n2)cc1 | MTT | 48 h | IC50 | 18.6 µM
Cc1nc(Nc2ccc3c(c2)/C(=C/c2ccccc2C)C(=O)N3C)c2ccccc2n1 | MTT |  | IC50 | 21.4 µM
CC(=NNC(=S)Nc1ccccc1)c1ccc(Nc2nnc(-c3ccc(Cl)cc3)c3ccccc23)cc1 | MTT | 10 µM, 24 h | viability | 3.45%
C[C@@H]1CC[C@@H]([C@](C)(O)CNCc2ccccc2)[C@H](OCc2ccccc2)C1 | MTT | 10 µM, 72 h | inhibition | 97.6%
CC(=NNC(=O)c1cccnc1)c1ccc(Nc2nnc(-c3ccc(Cl)cc3)c3ccccc23)cc1 | MTT | 0.312 µM, 24 h | viability | 100%

Compound | test | conditions | quantity | result
Cc1ccc(-c2cc(-c3ccc(Cl)c(F)c3)c3c(=O)[nH]c(=O)[nH]c3n2)cc1 | MTT | 48 h | IC50 | 14.6 µM
C[C@@H]1CC[C@@H]([C@](O)(CNCc2cccc3ccccc23)COCc2ccccc2)[C@H](OCc2ccccc2)C1 | MTT | 30 µM, 72 h | inhibition | 87.7%
O=C(Nc1ccc(Oc2nnc(-c3ccc(Cl)cc3)c3ccccc23)cc1)c1cccc([N+](=O)[O-])c1 | MTT | 5 µM | cell death | 92.1%
C[C@@H]1CC[C@@H]([C@](O)(CNCc2ccccc2)COCc2ccc(F)cc2)[C@H](OCc2ccc(F)cc2)C1 | MTT | 30 µM, 72 h | inhibition | 100%
CC(=O)c1nn(-c2ccccc2Cl)/c(=N/N=C(\C)c2ccc(NC(=O)c3ccccc3)cc2)s1 | MTT | 10 µM | viability | 5.78%
COc1ccc(-c2cc(-c3ccc(C)cc3)nc3c2c(=O)n(C)c(=O)n3C)cc1OC | MTT | 48 h | IC50 | 29.5 µM
CC(=O)Nc1ccc(/C(C)=N/N=c2\sc(C(C)=O)nn2-c2ccc(C)cc2)cc1 | MTT | 1.25 µM | viability | 49.5%
COc1cccc2c1C(=O)c1c(O)c3c(c(O)c1C2=O)C[C@@](O)(C(=O)CO)C[C@@H]3O[C@H]1C[C@H](N)[C@H](O)[C@H](C)O1 | MTT |  | GI50 | 7.32 µM
COc1ccc(-c2cc(-c3cc(OC)ccc3OC)c3c(=O)[nH]c(=O)[nH]c3n2)cc1 | MTT | 48 h | IC50 | 14.3 µM
O=C(NO)c1ccc(CNc2nc3cccc(-c4ccc5c(c4)OCO5)n3n2)cc1 | SRB |  | GI50 | 0.65 µM
CC(=NNC(=O)c1ccncc1)c1ccc(Nc2nnc(-c3ccc(Cl)cc3)c3ccccc23)cc1 | MTT | 2.5 µM, 24 h | viability | 5.58%
O=C1CC[C@H](N2Cc3cc(N4CCN(CC5CCN(c6ccc([C@@H]7c8ccc(O)cc8CC[C@@H]7c7ccccc7)cc6)CC5)CC4)ccc3C2=O)C(=O)N1 | ATP luminescence | 5 days | GI50 | 0.0033 µM
CC(=O)c1nn(-c2ccc(C)cc2)/c(=N/N=C(\C)c2ccc(NC(=O)c3ccccc3)cc2)s1 | MTT | 2.5 µM | viability | 6.47%
COc1ccc(-c2cc(-c3ccc(Br)cc3)c3c(=O)n(C)c(=O)n(C)c3n2)cc1 | MTT | 48 h | IC50 | 29.4 µM
C[C@H](Nc1ccc2c(c1)OCCn1cc(N3C(=O)OC[C@H]3C(F)F)nc1-2)C(N)=O |  | 5 days | EC50 | 0.0193 µM
